This data set has as its system MS2 coat protein. The data set is described as follows: apparent Kd, MS2 coat protein; higher = weaker binding; RNA-MaP array; FMN 200 µM where present. The procedure, abridged: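 In 100 mM Tris-HCl pH 7.5, 80 mM KCl, 4 mM MgCl2, BSA, DTT, yeast tRNA and Tween-20, SNAP-549-labelled MS2 coat protein was titrated from 0.7 or 1.5 nM, doubling to 3 µM, over designs transcribed by stalled E. coli RNA polymerase on Illumina sequencing-chip clusters. This was done first without ligand, then with ligand held constant. After green signal was normalised to red-channel RNA signal and control-cluster median Fmax, the apparent Kd was taken as the median of filtered per-cluster binding-curve fits.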

[1] abbreviates: designed as: OFF switch for flavin mononucleotide, no ligand.
The mark [2] stands for this setting: ligand present: flavin mononucleotide, designed as: OFF switch for flavin mononucleotide.
The mark [3] stands for this setting: designed as: ON switch for flavin mononucleotide, no ligand.
Where [4] appears, read: ligand present: flavin mononucleotide, designed as: ON switch for flavin mononucleotide.

In the case of “UCAGGCUUCGAGAAGGACAUGAGGAUCACCCAUGUUAACAUGUAGCAGCCGUGAGGCUGCAUCAUGUAGGAUAUCGGAGUCUGC”, the apparent Kd (usually the concentration giving half-maximal binding under the conditions of the assay) reads like this: under setting [1], 6.07 nM; under setting [2], 7.07 nM.
As for “UACAUUACUGAGAAGGGAUAUAUAUAAUUUUAGUCAGGAUAUCGAUACAGUGCAGCAUGAGGACAUGAGGAUCACCCAUGUAUU”, the “apparent Kd” value under setting [3] came to 20.5 nM and the “apparent Kd” value under setting [4] was 17 nM.
As for “CCCACAUGAGGAUAUCCAUCUGGAUCAGACUAGAUCCUGAUGGAGAAGGUACAUGAGGAUCACCCAUGUGUGGG”, the “apparent Kd” value was 301 nM under setting [1] and 222 nM under setting [2].
Regarding “AUAUUACGAGGAUAUCGUUUUUUUCACAUGAGGAUCACCCAUGUUAUUUAUGUUUCGUUUCGAGAAGGCGUAAGUU”, the “apparent Kd” value under setting [1] stood at 25 nM and the “apparent Kd” value under setting [2] is 22.1 nM.
Turning to “AAAAAACAUGAGGAUCACCCAUGUAAUAAAACGUCAGGAUAUUGAUUUUAUUAUUUAUUGCGAGAAGGGACAAAAA”, the “apparent Kd” value is, setting by setting: under setting [3], 37.1 nM; under setting [4], 24.4 nM.
The like results for “AUGGUACAUGAGGAUCACCCAUGUCCAGCAAAUCAAGGAUAUGGACGACAAAUUUCUCGGCCAGAAGGUGAAACAA” were, in that order, 39.4 nM and 21.5 nM.
Regarding “ACGUUUUAUGCAGGAUAUUGAAAUUUAUUACAACAAGAAGGGCAAUACAUGAGGAUCACCCAUGUCAGCAUGGUAUUAAAGUUC”, the “apparent Kd” value is, setting by setting: under setting [1], 18 nM; under setting [2], 16.1 nM.
For “CUUAGACAUGAGGAUCACCCAUGUGAGGAUAUGAUGCGAUCGUGCUGACAUGAUCGCAUCAGAAGGCACAAAUG”, in that order: 141 nM and 173 nM.
As to “AACUACCCGUCAGGAUAUCGCCGUAGGUCCUCGGGUCUCGCCGUCAUACAUGAGGAUCACCCAUGUGAGAAGGGACGGGUUUCA”, the “apparent Kd” value was determined as 20.9 nM under setting [1] and 136 nM under setting [2].
In the case of “AAUAAACUCACAGGAUAUAGCAUCGUCGGUAUGAACUUAAAGACGACGAUGCUAGAAGGGUGACCACAUGAGGAUCACCCAUGU”, the “apparent Kd” value runs as follows: under setting [3], 903 nM; under setting [4], 114 nM.
As for “UAUAUAUAGGCAGGAUAUACAUGAAUAUAUAAUAUAUUAUAUAAUAUAACAUGAGGAUCACCCAUGUAGAAGGGCCAUAAUAUA”, the “apparent Kd” value runs as follows: under setting [1], 67 nM; under setting [2], 106 nM.
The like results for “GUACUGAAGCCUUGCUUUAGUCGUACAUGAGGAUCACCCAUGUAGGAUAUGGUAGGCUUUGCUUACUAGAAGGAUAGAGUGAUC” were, in that order, 56.1 nM and 34 nM.
Take “CCGGAAAUGAAGGAUAUAGGAGUCGAUAGACACCUAGAAGGUCAUACAUGAGGAUCACCCAUGUGUCCUACCGG”: the “apparent Kd” value is, setting by setting: under setting [1], 15.2 nM; under setting [2], 31 nM.
For “GACUUCCGAGGAUAUACAUGAGGAUCACCCAUGUGCUUCAGCAUUUUUUGAUGCAUGGGUAGAAGGCGGUAGUU”, the “apparent Kd” value stood at 261 nM under setting [1] and 281 nM under setting [2].
Consider “GCCUCAUAGUAGAAGGGACUUAGACAGUUAAGCAUCUUGUACAAUUAACAUGAGGAUCACCCAUGUCAGGAUAUACUAAGAGGC”, for which the “apparent Kd” value is 8.02 nM under setting [1] and 9.49 nM under setting [2].
Regarding “AAAAUGCAAGGAUAUACAUGAGGAUCACCCAUGUAGAAGGAAGCGAGGGUUUCCUGCUGUAGAAGGUGCUACAG”, the “apparent Kd” value runs as follows: under setting [1], 23 nM; under setting [2], 20.5 nM.
As for “UGAUCACAUGAGGAUCACCCAUGUCAGGAUAUCUACAUUGAAGCUGCGGCUUCAAUGUAGAGAAGGGAUAUAAU”, the “apparent Kd” value is 99 nM under setting [1] and 229 nM under setting [2].
The like results for “CUUUUGUGAGGAUAUCAGUAGUAAUACAAUAGUAUUACUACUGAGAAGGCACAUGAGGAUCACCCAUGUUUCUC” were, in that order, 42.4 nM and 121 nM.
The like results for “AUUAUUAAAGUGAGGAUAUCUAGAGCCUCGGCUCUAGAGAAGGCACAUGAGGAUCACCCAUGUCUCAAUUAUUA” were, in that order, 19.1 nM and 56.1 nM.
For “GUAUGUAAGGAGAAGGGCUACUGGUUGAAACCUGCGGCCUCUGGAACAUGAGGAUCACCCAUGUAGCAGGAUAUCCUUGCGUGA”, the “apparent Kd” value reads like this: under setting [1], 222 nM; under setting [2], 22.9 nM.
As to “UGUAACCAAGGAUAUACAUGAGGAUCACCCAUGUAAUGUAGUAUAGUGUGUGUGAGGUGUAGAAGGAGGGAUGU”, the “apparent Kd” value came out at 76.3 nM under setting [1] and 73.6 nM under setting [2].
For the sequence “AAGGAGUUAGGAUAUGCUGCUCGUCACUUGCGUGAUGAGUAGCAGAAGGGACAUGAGGAUCACCCAUGUAAAGA”, the “apparent Kd” value was found to be 41.9 nM under setting [1] and 21.9 nM under setting [2].
As for “UCAUUUUACACAGGAUAUAUUCAUAUACAGUUGUUUGGCUCUUACAUGUUAGUAGAAGGGUGCAACAUGAGGAUCACCCAUGUA”, the “apparent Kd” value by setting is: under setting [3], 279 nM; under setting [4], 274 nM.
Regarding “AAGAUGCCUCCUGCUGGUGGGAGACAUGAGGAUCACCCAUGUCAGGAUAUCGGUUAAAGAGGACACGAGAAGGGACAGGAGUAC”, the “apparent Kd” value is, setting by setting: under setting [1], 8.19 nM; under setting [2], 9.23 nM.

The record behind these values is the EternaBench riboswitch data.
